PGC1a acetyl inh: PGC1a acetylation modulation, inhibitor mode. U2OS PGC1a acetylation, AlphaScreen anti-acetyl-lysine; with virally co-expressed GCN5 acetyltransferase. inhibition, % at 15.6 µM. actives 0.17% (n = 350,000). AID 651687;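 active = every replicate shows inhibition of at least 40%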
ERAP1 inh: blocks human ERAP1 aminopeptidase activity | Q9NZ08 | recombinant ERAP1, Leu-AMC fluorescence, 60 min | inhibition, % at 10.7 µM | actives 0.15% (n = 340,000);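 active = mean replicate inhibition of at least 30%, or all replicates individually reaching that 30% level; inactive = mean below 30% and not every replicate reaching it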
S100A4 inh HTS: S100A4-myosin IIA interaction inhibition. AID 652163. inhibition, % at 10.7 µM. S100A4/TAMRA-MyoIIA peptide fluorescence polarization. actives 0.14% (n = 360,000). P26447;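 active = mean inhibition of at least 70% across replicates, with every replicate also reaching that level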
Target sequence (P26447 whole entry, looked up): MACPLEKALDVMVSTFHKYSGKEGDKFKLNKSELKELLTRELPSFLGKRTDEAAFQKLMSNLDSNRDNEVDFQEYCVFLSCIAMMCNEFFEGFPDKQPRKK
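Test system: S100A4 monomer protein; Medium: HEPES pH 7.2 with CaCl2, KCl, NaCl, DTT, Triton; Probe or stimulus: TAMRA-labelled myosin IIA heavy-chain peptide probe, 5 nM; Doses: one dose per compound; Times: polarization read 5 min after assay mix addition, stable 5–60 min; Benchmarks: neutral control DMSO, positive control TFP.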
CASP6 VEID inh: inhibitors of human caspase-6; purified caspase-6, Z-VEID-R110 cleavage fluorescence; P55212; inhibition, % at 12.5 µM; actives 0.53% (n = 350,000);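 active = mean inhibition across replicates at least about 35%, with every replicate also reaching that limit, limit read from the data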
Target sequence (P55212 24-179 limits assumed): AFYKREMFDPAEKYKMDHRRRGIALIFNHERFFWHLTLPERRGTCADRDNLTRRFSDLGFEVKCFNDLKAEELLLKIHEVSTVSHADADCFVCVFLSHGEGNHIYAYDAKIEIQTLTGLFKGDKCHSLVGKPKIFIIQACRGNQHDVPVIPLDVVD
Target sequence (P55212 194-293 limits assumed): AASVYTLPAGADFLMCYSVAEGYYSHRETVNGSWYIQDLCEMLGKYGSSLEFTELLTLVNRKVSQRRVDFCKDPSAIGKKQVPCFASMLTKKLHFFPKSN
ARNT TACC3 PPI: disruptors of human ARNT/TACC3 interaction | Q9Y6A5 | actives 0.66% (n = 390,000) | AlphaScreen His-ARNT PAS-B/GST-TACC3 binding, luminescence; TACC3 fragment carries E629A point mutation | inhibition, % at 9.99 µM | AID 623870;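 active = mean inhibition of replicates at least 50% and at least half of replicates each reaching 50%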
Ecoli rRNA inh: selective bacterial rRNA inhibition in E. coli; actives 1.6% (n = 350,000); E. coli WT GFP vs humanized-ribosome RFP mutants, fluorescence, 24 h; stronger effect = lower value; DMSO median 0, no signal -100; AID 720706; GFP signal change (wild-type ribosome), % (concentration not given with the values);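 active = significant combined selectivity score with lowered wild-type GFP, culture density cut under 30%, mutant RFP and density less affected; inactive = any of these conditions unmet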
Large screens that a line does not name were inactive; ! = not confirmed by another sample. An excerpt weighted towards active compounds, which were near 2.4% of everything screened.

N#C[C@@H]1[C@@H](c2ccccc2-c2ccccc2)[C@H](CO)N1C(=O)NC1CCCC1	none (no result: ARNT TACC3 PPI)
COc1ccc(N2C(=O)CC(Nc3ccc(C)cc3)C2=O)cc1 (stereo unspecified)	none (no result: ERAP1 inh, S100A4 inh HTS, CASP6 VEID inh, Ecoli rRNA inh)
COc1ccccc1NS(=O)(=O)c1ccc(C)c(C(=O)Nc2ccc(S(=O)(=O)Nc3onc(C)c3C)cc2)c1	none
CC1CCCC(C)N1C(=O)C1CCCCC1 (stereo unspecified)	CASP6 VEID inh 58.8 (no result: Ecoli rRNA inh)
Cc1c(Cc2ccc3c(c2)OCO3)sc(NC(=O)C2CC2)c1C(N)=O	Ecoli rRNA inh -26.8
COc1ccc(CN2CCN(C(=O)c3cc(-c4cccnc4)nc4ccc(Cl)cc34)CC2)c(OC)c1OC	Ecoli rRNA inh -22.8
COc1ccc2nc(C)cc(SCC(=O)O)c2c1	none
N#CC1=C(N)OC2=C(CCc3ccccc32)C1c1ccccc1Cl (stereo unspecified)	Ecoli rRNA inh -21.9 (no result: ARNT TACC3 PPI)
CN(C)c1ncnc2c1ccn2C1OC(CO)C(O)C1O (stereo unspecified)	PGC1a acetyl inh 52
C#CCOCCOCCOCCNc1nc(N2CCN(C(=O)C(CCC(=O)O)n3cc(C(N)CC(C)C)nn3)CC2)nc(N2CCN(C(=O)C(Cc3cc4ccccc4[nH]3)n3cc(C(N)Cc4ccc(O)cc4)nn3)CC2)n1 (stereo unspecified)	ARNT TACC3 PPI 45.5 (no result: PGC1a acetyl inh, ERAP1 inh, S100A4 inh HTS, CASP6 VEID inh, Ecoli rRNA inh)
COc1ccc(N2CCN(C(=O)c3ccc(SC)cc3OC)CC2)cc1	none (no result: PGC1a acetyl inh, ARNT TACC3 PPI)
CC(C)Oc1cccc(C(=O)NC(=S)Nc2ccc(N3CCN(C)CC3)cc2)c1	Ecoli rRNA inh -18
CCCN1C[C@H](C)[C@@H](OC)CN(C)C(=O)c2ccc(NC(=O)c3ccccc3F)cc2OC[C@@H]1C	none (no result: ARNT TACC3 PPI)
CCCn1c(SCC(=O)Nc2ccccc2N2CCCCC2)nc2c1c(=O)n(C)c(=O)n2C	Ecoli rRNA inh -29
COCC(=O)N1[C@@H]2c3cccc(=O)n3C[C@@H]2[C@@H](CO)[C@@H]1C(=O)NCc1ccccc1Cl	none (no result: ARNT TACC3 PPI)
CCOC(=O)c1cc2c(c(-c3cccc(-c4cccc(OC)c4)c3)n1)[C@@H](CCO)N(S(=O)C(C)(C)C)C2 (stereo partly specified)	ARNT TACC3 PPI 54.8
COc1ccc(N2C(=O)C3CCCN3C2c2ccc(Cl)cc2)cc1 (stereo unspecified)	none (no result: PGC1a acetyl inh, ERAP1 inh)
O=C(NC[C@H]1CC[C@H]2[C@H](CN2Cc2cccc(Cl)c2)O1)C1CCC1	none (no result: PGC1a acetyl inh, ARNT TACC3 PPI, Ecoli rRNA inh)
O=c1cc(O)n(C2CCCCCC2)c(=O)[nH]1	ARNT TACC3 PPI active
O=C(/C=C/c1ccccc1)N(Cc1ccc(Cl)cc1)C1CCS(=O)(=O)C1 (stereo unspecified)	Ecoli rRNA inh -22.1 (no result: ARNT TACC3 PPI)
COc1ccc(NC(=O)N(C)C[C@H]2OCCCC[C@H](C)Oc3ccc(NC(=O)NC4CCCCC4)cc3C(=O)N([C@H](C)CO)C[C@H]2C)cc1	none (no result: ARNT TACC3 PPI)
Cn1ncc2c(O/N=C(\N)c3ccc(C(C)(C)C)cc3)ncnc21	PGC1a acetyl inh 95.9 (no result: ERAP1 inh, S100A4 inh HTS, CASP6 VEID inh, Ecoli rRNA inh)
CC(Oc1ccc2c3c(c(=O)oc2c1)CCC3)C(=O)N[C@@H](Cc1ccccc1)C(=O)O (stereo partly specified)	PGC1a acetyl inh 75 (no result: Ecoli rRNA inh)
CCCC#Cc1cnc2c(c1)C(=O)N([C@@H](C)CO)C[C@@H](C)[C@H](CN(C)S(C)(=O)=O)O2	none
O=C(/C=C\c1ccccc1)Oc1cccc2cccnc12	none (no result: PGC1a acetyl inh, ARNT TACC3 PPI)
COC(=O)c1ccc2nc(-c3ccccc3)c(Cc3ccc(C)cc3)n2c1	Ecoli rRNA inh -27.1 (no result: PGC1a acetyl inh, ARNT TACC3 PPI)
CC[C@H](C)[C@@H]1OC(=O)[C@@H](C)[C@@H](CC)NC(=O)[C@H](C)N(C)C(=O)C(C)(C)C(=O)C(C)NC(=O)[C@H](Cc2ccccc2)N(C)C(=O)[C@H](C(C)C)N(C)C(=O)CNC(=O)[C@H](CC(C)C)N(C)C(=O)CNC1=O (stereo partly specified)	PGC1a acetyl inh 76 (no result: ERAP1 inh, S100A4 inh HTS, CASP6 VEID inh, ARNT TACC3 PPI, Ecoli rRNA inh)

Assay outcomes: PubChem, Broad Institute
